Paper PMC11665415 (Neurobiology of Pain, 2024)
Entries after “also recorded” stand apart in the source; their conditions may differ. Read-outs that look alike come from different tables or passages of the source.

Legend:
naïve mice [1] = assay: Rotarod test of motor coordination in naïve mice; assay type: in vivo, mouse; details: male and female naïve mice, 30 mg/kg IP
How it was run: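 Naïve male and female mice received test compound at 30 mg/kg IP, dissolved in 30 % DMSO. Motor coordination measured on the rotarod. A mouse that fell was placed back on the cylinder and the session continued.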

viral entry = details: 1 µM, multiple cell types; ref Drewry et al., 2022; cited from earlier work
PIKfyve = details: 403 wild-type human kinases; ref Drewry et al., 2022; cited from earlier work
[2] = test system: voltage-gated sodium channels; assay type: cell-based, rat; details: for Effect on density of sodium currents: acute application
[3] = Snapshot pharmacokinetics in Balb/C mice; assay type: in vivo, mouse; details: 10 or 30 mg/kg IP or PO, up to five hours after dosing
[4] = test system: SNI-induced cold allodynia; assay: Spared nerve injury; assay type: in vivo, mouse; details: for SNI-induced cold allodynia, AUC between 0 and 6 h: day 28 post-SNI
[5] = test system: SNI-induced mechanical allodynia; assay: Spared nerve injury; assay type: in vivo, mouse
How it was run: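 On day 28 after spared nerve injury, 50 % paw withdrawal threshold measured by von Frey up-down method, at baseline and from 0 to 6 h after a single IP injection. Doses: 3, 10 and 30 mg/kg in males; 30 mg/kg in females; vehicle 30 % DMSO. AUC over 0–6 h. n = 8. Two-way ANOVA with Tukey; one-way ANOVA with Dunnett.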

potassium channels = assay: Whole-cell patch-clamp recordings of total potassium currents; assay type: cell-based, rat
How it was run: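 Rat DRG neurons cultured in medium with 10 % FBS and 15 ng/ml NGF, on poly-D-lysine/laminin-coated coverslips at 37 °C, 5 % CO₂, and used within 24 h. Whole-cell patch clamp with test compound (10 µM) or 0.1 % DMSO in the external solution. Current density–voltage and peak current density (pA/pF) given as mean ± SEM.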

[6] = Snapshot/standard pharmacokinetics in CD-1 mice; assay type: in vivo, mouse; details: for half-life: male, CD-1, mouse, plasma
naïve mice [7] = assay: Mechanical and cold sensitivity in naïve mice; assay type: in vivo, mouse; details: male and female naïve mice, 30 mg/kg IP
How it was run: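 Naïve male and female mice got test compound at 30 mg/kg IP in 30 % DMSO, with a 1 h wait before testing. Mechanical sensitivity measured with von Frey filaments by the up-down method. Cold sensitivity measured by applying an acetone drop to the hind paw.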

[8] = test system: voltage-gated calcium channels; assay type: cell-based, rat
SH-SY5Y cells = SH-SY5Y cells treated at 5 µM; ref Drewry et al., 2022; cited from earlier work
[9] = test system: capsaicin-induced mechanical allodynia; assay: Capsaicin pain model, mechanical allodynia; assay type: in vivo, mouse; details: 30 mg/kg IP
How it was run: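 Mice got intraplantar capsaicin (12 µg in 10 µL; vehicle 80 % saline, 10 % ethanol, 10 % Tween80) in the left footpad under isoflurane. One h later: single IP dose of test compound at 30 mg/kg or vehicle (30 % DMSO). 50 % paw withdrawal threshold by von Frey up-down method, baseline then 0–4 h post-dose. AUC over 0–4 h. n = 8 per sex. Two-way ANOVA with Tukey; one-way ANOVA with Dunnett for AUC.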

Compound: CN(C)CC#Cc1ccc2[nH]c3c(c2c1)-c1nc(N)ncc1CCC3 [SGC-PIKFYVE-1]
- Motor coordination (rotarod) (naïve mice [1]): did not induce changes
- Viral entry (viral entry): inhibited viral entry
- Kinome selectivity (PIKfyve): highly selective for PIKfyve
- Voltage-dependence of activation ([2]; 10 µM, compared to the vehicle): remained unchanged
- Hyperpolarizing shift in the voltage-dependence of inactivation ([2]; 10 µM, vs vehicle): 4 mV
- Activation k ([2]; SGC-PIKFYVE-1 1 µM, DMSO control 4.93 ± 0.44): 6.54 ± 0.66
- Fast inactivation k ([2]; SGC-PIKFYVE-1 1 µM, DMSO control −13.64 ± 1.53): −14.49 ± 1.69
- Activation V0.5 (mV) ([2]; SGC-PIKFYVE-1 1 µM, DMSO control −21.776 ± 0.50): −21.09 ± 0.74 mV
- Fast inactivation V0.5 (mV) ([2]; SGC-PIKFYVE-1 1 µM, DMSO control −53.6 ± 1.56): −51.69 ± 1.67 mV
- Activation k ([2]; SGC-PIKFYVE-1 10 µM, ProTxII set (Fig. 1), DMSO control 4.25 ± 0.42): 4.89 ± 0.56
- Fast inactivation k ([2]; SGC-PIKFYVE-1 10 µM, ProTxII set (Fig. 1), DMSO control −11.11 ± 0.74): −10.32 ± 0.73
- Activation V0.5 (mV) ([2]; SGC-PIKFYVE-1 10 µM, ProTxII set (Fig. 1), DMSO control −20.48 ± 0.48): −20.11 ± 0.63 mV
- Fast inactivation V0.5 (mV) ([2]; SGC-PIKFYVE-1 10 µM, ProTxII set (Fig. 1), DMSO control −47.42 ± 0.79): −51.51 ± 0.79 mV
- IV curve Peak/density (pA/pF) ([2]; SGC-PIKFYVE-1 10 µM, ProTxII set (Fig. 1), DMSO control −533.2 ± 42.99): −348.7 ± 38.42 pA/pF
- Activation k ([2]; SGC-PIKFYVE-1 10 µM, VX-548 set (Fig. 2), DMSO control 3.70 ± 0.39): 3.73 ± 0.47
- Fast inactivation k ([2]; SGC-PIKFYVE-1 10 µM, VX-548 set (Fig. 2), DMSO control −12.25 ± 1.08): −10.25 ± 1.63
- Activation V0.5 (mV) ([2]; SGC-PIKFYVE-1 10 µM, VX-548 set (Fig. 2), DMSO control −24.61 ± 0.44): −20.18 ± 0.55 mV
- Fast inactivation V0.5 (mV) ([2]; SGC-PIKFYVE-1 10 µM, VX-548 set (Fig. 2), DMSO control −52.39 ± 1.14): −58.85 ± 1.79 mV
- IV curve Peak/density (pA/pF) ([2]; SGC-PIKFYVE-1 10 µM, VX-548 set (Fig. 2), DMSO control −358.2 ± 32.87): −189.7 ± 47.11 pA/pF
- Effect on density of sodium currents ([2]; 1 µM): but not at 1 µM
- Effect on density of sodium currents ([2]; 10 µM): decrease in the density of sodium currents
- Plasma concentration relative to cellular affinity for PIKfyve [3]: maintained well above the cellular affinity for PIKfyve
- SNI-induced cold allodynia ([4]; female mice, 30 mg/kg IP): reduced
- SNI-induced cold allodynia, AUC between 0 and 6 h ([4]; female mice, 30 mg/kg IP): reversed SNI-induced cold allodynia
- SNI-induced cold allodynia, AUC between 0 and 6 h ([4]; male mice, 30 mg/kg IP): reversed SNI-induced cold allodynia
- SNI-induced cold allodynia ([4]; male mice, 3, 10 and 30 mg/kg IP): reduced SNI-induced cold allodynia for six hours in a dose-dependent manner
- SNI-induced tactile allodynia ([5]; female mice, 30 mg/kg IP): reduced SNI-induced tactile
- Antiallodynic effect (AUC 0-6 h), dose dependence ([5]; male neuropathic mice, 3, 10 and 30 mg/kg IP): dose-dependent
- Paw mechanical withdrawal threshold ([5]; male neuropathic mice, single IP injection 30 mg/kg, day 28 post-SNI): increase of the paw mechanical withdrawal threshold for four hours
- IK+ current or peak densities (potassium channels; acute treatment, 10 μM, vs 0.1 % DMSO): did not alter
- IV curve Peak/density (pA/pF) (potassium channels; total potassium currents, SGC-PIKFYVE-1 10 µM, DMSO control 184.90 ± 17.17): 213.92 ± 21.52 pA/pF
- Oral bioavailability and in vivo stability (snapshot PK) ([6]; CD-1 mice, 10 mg/kg IP or PO, five-hour time course): exhibited oral bioavailability and remained relatively stable in vivo
- Detectability in plasma over twenty-four hours ([6]; CD-1 mice, 10 mg/kg IP or PO, no time points between 8 and 24 h): no longer detectable after eight hours
- Adverse effects / tolerability ([6]; CD-1 mice, 30 mg/kg): did not induce any adverse effects; also recorded: well tolerated
- Detectability in plasma over twenty-four hours ([6]; CD-1 mice, 30 mg/kg IP or PO): not detectable after eight hours
- Plasma concentration relative to cellular affinity for PIKfyve ([6]; CD-1 mice, 30 mg/kg twice daily (BID) IP or PO): well above its cellular affinity for PIKfyve
- half-life ([6]; ip): ~3.5 h
- half-life ([6]; po, 30 mg/kg): 3.5 h
- Mechanical and cold sensitivity (naïve mice [7]): did not induce changes
- Calcium current density and peak current ([8]; 10 µM, vs 0.1 % DMSO): unaffected
- Fast inactivation k ([8]; total calcium currents, SGC-PIKFYVE-1 10 µM, DMSO control 0.99 ± 0.01): 0.98 ± 0.02
- Activation k ([8]; total calcium currents, SGC-PIKFYVE-1 10 µM, DMSO control 5.99 ± 0.64): 5.73 ± 0.58
- Activation V0.5 (mV) ([8]; total calcium currents, SGC-PIKFYVE-1 10 µM, DMSO control −4.68 ± 0.73): −4.31 ± 0.67 mV
- Fast inactivation V0.5 (mV) ([8]; total calcium currents, SGC-PIKFYVE-1 10 µM, DMSO control −36.91 ± 0.73): −34.76 ± 1.79 mV
- IV curve Peak/density (pA/pF) ([8]; total calcium currents, SGC-PIKFYVE-1 10 µM, DMSO control −107.71 ± 14.20): −113.06 ± 13.24 pA/pF
- Lysosomal homeostasis (SH-SY5Y cells): impacted lysosomal homeostasis
- Capsaicin-induced nociceptive behaviors ([9]; female mice): able to reduce the nociceptive behaviors
- Duration of reduction of capsaicin-induced allodynia ([9]; male mice, 1 h after intraplantar capsaicin): 2 h

Compound: COc1c([C@H]2[C@H](C(=O)Nc3ccnc(C(N)=O)c3)O[C@@](C)(C(F)(F)F)[C@H]2C)ccc(F)c1F [VX-548, reference compound]
- Activation k ([2]; VX-548 5 nM, DMSO control 3.70 ± 0.39): 6.18 ± 0.88
- Fast inactivation k ([2]; VX-548 5 nM, DMSO control −12.25 ± 1.08): −9.98 ± 0.99
- Activation V0.5 (mV) ([2]; VX-548 5 nM, DMSO control −24.61 ± 0.44): −19.51 ± 0.98 mV
- Fast inactivation V0.5 (mV) ([2]; VX-548 5 nM, DMSO control −52.39 ± 1.14): −59.85 ± 1.10 mV
- IV curve Peak/density (pA/pF) ([2]; VX-548 5 nM, DMSO control −358.2 ± 32.87): −200.5 ± 35.37 pA/pF

Compound: Cc1cccc(/C=N/Nc2cc(N3CCOCC3)nc(OCCc3ccccn3)n2)c1 [apilimod, reference compound]
- Lysosomal homeostasis (SH-SY5Y cells): impacted lysosomal homeostasis

Compound: ProTxII [reference compound]
- Activation k ([2]; ProTxII 5 nM, DMSO control 4.25 ± 0.42): 4.17 ± 0.49
- Fast inactivation k ([2]; ProTxII 5 nM, DMSO control −11.11 ± 0.74): −11.11 ± 1.15
- Activation V0.5 (mV) ([2]; ProTxII 5 nM, DMSO control −20.48 ± 0.48): −14.89 ± 0.57 mV
- Fast inactivation V0.5 (mV) ([2]; ProTxII 5 nM, DMSO control −47.42 ± 0.79): −53.17 ± 1.24 mV
- IV curve Peak/density (pA/pF) ([2]; ProTxII 5 nM, DMSO control −533.2 ± 42.99): −207.3 ± 57.12 pA/pF
